In ChEMBL document CHEMBL1155311, “Synthesis and evaluation of N-[(1S,2S)-3-(4-chlorophenyl)-2-(3-cyanophenyl)-1-methylpropyl]-2-methyl-2-aminopropanamide as human cannabinoid-1 receptor (CB1R) inverse agonists” (Bioorg Med Chem Lett, 2009):

Assays:
Cannabinoid receptor 1 [1] = molecular target: T1, Cannabinoid receptor 1 (Homo sapiens, UniProt P21554); experiment: Displacement of [3H]CP-55940 from recombinant human CB1 receptor expressed in CHO cells; assay type: cell-based
Cannabinoid receptor 2 = Cannabinoid receptor 2 (Homo sapiens, UniProt P34972); experiment: Displacement of [3H]CP-55940 from recombinant human CB2 receptor expressed in CHO cell; assay type: cell-based
Chain of Cannabinoid receptor 2 (P34972 whole entry): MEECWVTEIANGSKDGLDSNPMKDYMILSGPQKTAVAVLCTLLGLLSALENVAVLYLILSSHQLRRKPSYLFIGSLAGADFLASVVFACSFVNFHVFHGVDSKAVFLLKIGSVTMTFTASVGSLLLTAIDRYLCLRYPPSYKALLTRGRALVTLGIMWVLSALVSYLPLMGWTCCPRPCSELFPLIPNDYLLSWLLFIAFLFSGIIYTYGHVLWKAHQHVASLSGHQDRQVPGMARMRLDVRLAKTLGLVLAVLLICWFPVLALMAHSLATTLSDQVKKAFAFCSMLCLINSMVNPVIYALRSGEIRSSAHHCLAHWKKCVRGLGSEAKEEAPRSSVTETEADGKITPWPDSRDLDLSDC

Homo sapiens = organism: Homo sapiens; experiment: Selectivity ratio of IC50 of human recombinant CB2 receptor to IC50 of human recombinant CB1 receptor
Cannabinoid receptor 1 [2] = molecular target: T1, Cannabinoid receptor 1; experiment: Inverse agonist activity at human CB1 receptor assessed as forskolin-induced cAMP level by adenylyl cyclase activation flash plate assay; assay type: functional
Cytochrome P450 3A4 = Cytochrome P450 3A4 (Homo sapiens, UniProt P08684); experiment: Inhibition of CYP3A4; assay type: ADME
Chain of Cytochrome P450 3A4 (P08684 whole entry): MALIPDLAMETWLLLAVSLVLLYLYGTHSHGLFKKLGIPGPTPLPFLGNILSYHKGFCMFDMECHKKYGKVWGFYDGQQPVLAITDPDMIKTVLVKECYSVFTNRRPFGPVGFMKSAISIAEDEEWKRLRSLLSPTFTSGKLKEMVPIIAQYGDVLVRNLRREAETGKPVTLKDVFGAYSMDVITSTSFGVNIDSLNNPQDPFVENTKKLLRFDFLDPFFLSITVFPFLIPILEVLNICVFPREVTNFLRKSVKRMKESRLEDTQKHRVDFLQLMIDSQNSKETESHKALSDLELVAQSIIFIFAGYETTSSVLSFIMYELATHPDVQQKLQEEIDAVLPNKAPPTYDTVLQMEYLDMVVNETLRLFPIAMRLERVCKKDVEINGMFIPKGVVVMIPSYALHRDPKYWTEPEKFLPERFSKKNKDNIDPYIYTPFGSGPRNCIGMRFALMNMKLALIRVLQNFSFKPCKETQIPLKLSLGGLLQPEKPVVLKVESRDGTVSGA

Liver microsomes [3] = experiment: Metabolic stability in rat liver microsomes assessed as glucuronide formation; assay type: ADME, Microsome
Summary of the method: (§1)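 Rat or human liver microsomes (1 mg/mL protein) were incubated in 100 mM potassium phosphate, pH 7.4, with 10 mM MgCl2, alamethicin, 5 mM D-saccharic acid 1,4-lactone and 3 mM UDPGA. Incubation ran 90 min at 37 °C with shaking and was quenched with 2 volumes of cold acetonitrile. After centrifugation, glucuronide was detected in the supernatant by LC–MS/MS.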

Liver microsomes [4] = experiment: Metabolic stability in human liver microsomes assessed as glucuronide formation; assay type: ADME, Microsome; summary of the method: as §1

T1 sequence (P21554 whole entry): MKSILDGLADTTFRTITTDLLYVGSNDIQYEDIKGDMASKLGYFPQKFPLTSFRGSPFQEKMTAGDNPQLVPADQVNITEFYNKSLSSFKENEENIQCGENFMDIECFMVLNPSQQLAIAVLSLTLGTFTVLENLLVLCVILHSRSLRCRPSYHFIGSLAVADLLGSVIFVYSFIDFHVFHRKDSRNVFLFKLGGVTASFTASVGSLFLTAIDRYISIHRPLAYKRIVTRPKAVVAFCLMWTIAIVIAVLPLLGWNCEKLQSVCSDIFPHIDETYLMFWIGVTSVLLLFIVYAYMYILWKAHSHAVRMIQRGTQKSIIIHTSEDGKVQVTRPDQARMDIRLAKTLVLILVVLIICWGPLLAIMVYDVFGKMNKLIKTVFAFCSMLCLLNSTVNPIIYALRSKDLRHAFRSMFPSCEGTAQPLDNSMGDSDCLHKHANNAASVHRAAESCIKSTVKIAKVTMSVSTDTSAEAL

Row | IC50 (Cannabinoid receptor 1 [1]) [nM] | IC50 (Cannabinoid receptor 2) [nM] | Ratio IC50 (Homo sapiens) | EC50 (Cannabinoid receptor 1 [2]) [nM] | IC50 (Cytochrome P450 3A4) [nM] | Stability (Liver microsomes [3]) | Stability (Liver microsomes [4]) | SMILES
1 | 203 | 13300 | 65 |  |  |  |  | C[C@H](NC(=O)C(C)(C)Nc1ccnn1C)[C@@H](Cc1ccc(Cl)cc1)c1cccc(C#N)c1
2 | 301 | 6110 |  |  |  |  |  | Cc1cc(NC(C)(C)C(=O)N[C@@H](C)[C@@H](Cc2ccc(Cl)cc2)c2cccc(C#N)c2)[nH]n1
3 | 8.6 | 254 | 30 | 3.5 |  |  |  | C[C@H](NC(=O)C(C)(C)Nc1cc(C(C)(C)C)on1)[C@@H](Cc1ccc(Cl)cc1)c1cccc(C#N)c1
4 | 10.1 | 117 | 12 | 1.9 |  |  |  | C[C@H](NC(=O)C(C)(C)Nc1cc2ccccc2cn1)[C@@H](Cc1ccc(Cl)cc1)c1cccc(C#N)c1
5 |  |  | 20 |  |  |  |  | Cc1cc(NC(C)(C)C(=O)N[C@@H](C)[C@@H](Cc2ccc(Cl)cc2)c2cccc(C#N)c2)n[nH]1
6 | 132 | 1720 | 13 |  | > 35000 |  |  | C[C@H](NC(C)(C)C(=O)Nc1ccc(C(F)(F)F)cn1)[C@@H](Cc1ccc(Cl)cc1)c1cccc(C#N)c1
7 | 136 | 2310 | 17 |  |  |  |  | C[C@H](NC(C)(C)C(=O)Nc1cc(-c2ccccc2)on1)[C@@H](Cc1ccc(Cl)cc1)c1cccc(C#N)c1
8 | 2980 | 25900 | 8.7 |  |  |  |  | C[C@H](NC(=O)C(C)(C)NCCCN(C)C)[C@@H](Cc1ccc(Cl)cc1)c1cccc(C#N)c1
9 | 186 | 234 | 1.3 |  |  |  |  | C[C@H](NC(=O)C(C)(C)Nc1cc(-c2ccccc2)on1)[C@@H](Cc1ccc(Cl)cc1)c1cccc(C#N)c1
10 | 47.7 | 3210 | 67 |  |  |  |  | C[C@H](NC(=O)C(C)(C)Nc1ccon1)[C@@H](Cc1ccc(Cl)cc1)c1cccc(C#N)c1
11 | 49 | 1830 | 37 |  |  | Stable | Stable | C[C@H](NC(=O)C(C)(C)Nc1ccccn1)[C@@H](Cc1ccc(Cl)cc1)c1cccc(C#N)c1
12 | 49.2 | 14000 | 286 |  |  | Stable | Stable | C[C@H](NC(=O)C(C)(C)Nc1ccncn1)[C@@H](Cc1ccc(Cl)cc1)c1cccc(C#N)c1
13 | 37.7 | 547 | 15 |  |  |  |  | Cc1ccnc(NC(C)(C)C(=O)N[C@@H](C)[C@@H](Cc2ccc(Cl)cc2)c2cccc(C#N)c2)c1
14 | 19.5 | 5160 | 265 |  |  |  |  | Cc1cc(NC(C)(C)C(=O)N[C@@H](C)[C@@H](Cc2ccc(Cl)cc2)c2cccc(C#N)c2)no1
15 | 7.5 | 322 | 43 | 3.2 | 2030 |  |  | C[C@H](NC(=O)C(C)(C)Nc1ccc(C(F)(F)F)cn1)[C@@H](Cc1ccc(Cl)cc1)c1cccc(C#N)c1
16 | 1.6 | 353 | 221 | 0.9 |  | Stable | Stable | C[C@H](NC(=O)C(C)(C)Nc1cc(C(F)(F)F)ccn1)[C@@H](Cc1ccc(Cl)cc1)c1cccc(C#N)c1
17 | 97 | 1410 | 15 |  |  |  |  | C[C@H](NC(=O)C(C)(C)Nc1nc2ccccc2n1C)[C@@H](Cc1ccc(Cl)cc1)c1cccc(C#N)c1
18 | 12.2 | 699 | 57 |  |  |  |  | C[C@H](NC(=O)C(C)(C)Nc1ncc(Cl)cc1Cl)[C@@H](Cc1ccc(Cl)cc1)c1cccc(C#N)c1
19 | 17.9 | 419 | 23 |  |  |  |  | C[C@H](NC(=O)C(C)(C)Nc1ncc(C(F)(F)F)cc1Cl)[C@@H](Cc1ccc(Cl)cc1)c1cccc(C#N)c1
20 | 46.1 | 3860 | 84 |  |  |  |  | Cc1cc(NC(C)(C)C(=O)N[C@@H](C)[C@@H](Cc2ccc(Cl)cc2)c2cccc(C#N)c2)on1
